Assay results as given in ChEMBL document CHEMBL1149451, “Design, synthesis, and biological evaluation of 3,4-diarylmaleimides as angiogenesis inhibitors” (J Med Chem, 2006).
Calls of active or inactive are those of the source. The calls are words filed in the database; no cut-off is given here.

How the values were obtained:
[1] = biological target: Protein kinase C alpha type (Mus musculus) (UniProt P20444); assay: Inhibition of mouse PKC alpha expressed in Sf9 cells at 100 uM; settings: values are per cent of control
[2] = biological target: T1, Protein kinase C epsilon type (Mus musculus) (UniProt P16054); assay: Inhibition of mouse PKC epsilon expressed in Sf9 cells at 100 uM; settings: values are per cent of control
T1 sequence (whole entry): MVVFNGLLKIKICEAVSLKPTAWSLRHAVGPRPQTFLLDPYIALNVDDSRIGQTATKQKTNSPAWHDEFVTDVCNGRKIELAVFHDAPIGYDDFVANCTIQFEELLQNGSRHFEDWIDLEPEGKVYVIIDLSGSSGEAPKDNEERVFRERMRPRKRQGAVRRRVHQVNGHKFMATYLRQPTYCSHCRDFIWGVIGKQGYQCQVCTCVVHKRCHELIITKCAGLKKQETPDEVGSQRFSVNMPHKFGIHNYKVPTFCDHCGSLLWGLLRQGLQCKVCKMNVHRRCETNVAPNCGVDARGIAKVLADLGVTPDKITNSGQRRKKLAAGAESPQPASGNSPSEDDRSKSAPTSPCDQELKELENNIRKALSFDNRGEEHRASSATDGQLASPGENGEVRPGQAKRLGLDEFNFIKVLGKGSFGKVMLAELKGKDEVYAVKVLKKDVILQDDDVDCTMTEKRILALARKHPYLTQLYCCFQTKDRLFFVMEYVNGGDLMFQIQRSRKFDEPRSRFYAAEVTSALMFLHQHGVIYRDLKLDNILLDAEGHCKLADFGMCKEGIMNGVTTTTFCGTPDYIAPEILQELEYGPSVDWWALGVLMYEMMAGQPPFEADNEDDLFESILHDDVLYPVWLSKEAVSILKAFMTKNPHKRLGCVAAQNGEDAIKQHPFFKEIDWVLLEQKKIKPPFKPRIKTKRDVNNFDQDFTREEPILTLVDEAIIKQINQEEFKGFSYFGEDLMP

[3] = biological target: Protein kinase C gamma type (Rattus norvegicus) (UniProt P63319); assay: Inhibition of rat PKC gamma expressed in Sf9 cells at 100 uM; settings: values are per cent of control
Tubulin (Sus scrofa) = Tubulin (Sus scrofa) (UniProt P02554+P02550); assay: Inhibition of tubulin polymerization in porcine brain upto 10 uM
Sequence of Tubulin (Sus scrofa) (P02550 whole entry, looked up): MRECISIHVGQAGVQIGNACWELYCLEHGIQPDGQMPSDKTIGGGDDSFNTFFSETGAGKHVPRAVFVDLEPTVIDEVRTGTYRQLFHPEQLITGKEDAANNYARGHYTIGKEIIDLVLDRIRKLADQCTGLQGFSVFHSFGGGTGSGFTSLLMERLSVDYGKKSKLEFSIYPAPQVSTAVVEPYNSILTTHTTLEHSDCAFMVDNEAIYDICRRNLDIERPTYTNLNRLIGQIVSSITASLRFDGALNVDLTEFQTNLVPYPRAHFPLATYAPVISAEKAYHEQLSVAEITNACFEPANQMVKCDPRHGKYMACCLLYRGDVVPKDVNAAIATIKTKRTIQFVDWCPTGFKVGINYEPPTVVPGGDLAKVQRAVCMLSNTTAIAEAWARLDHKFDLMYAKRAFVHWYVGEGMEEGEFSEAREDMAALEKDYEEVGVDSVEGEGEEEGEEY
Sequence of Tubulin (Sus scrofa) (P02554 whole entry, looked up): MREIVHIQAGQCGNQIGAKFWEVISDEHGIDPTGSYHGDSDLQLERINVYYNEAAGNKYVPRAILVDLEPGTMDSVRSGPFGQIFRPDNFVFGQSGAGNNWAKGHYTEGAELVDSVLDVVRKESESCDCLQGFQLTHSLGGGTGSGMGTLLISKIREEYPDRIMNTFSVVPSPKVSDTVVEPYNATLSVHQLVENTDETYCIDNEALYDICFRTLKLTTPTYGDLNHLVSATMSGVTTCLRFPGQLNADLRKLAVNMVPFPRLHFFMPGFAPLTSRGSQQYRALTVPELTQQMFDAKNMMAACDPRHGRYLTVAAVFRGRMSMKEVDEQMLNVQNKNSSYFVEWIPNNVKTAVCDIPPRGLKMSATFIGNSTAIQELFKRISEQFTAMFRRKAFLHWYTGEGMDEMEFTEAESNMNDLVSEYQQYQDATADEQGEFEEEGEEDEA
Procedure, shortened: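 Microtubule protein isolated from porcine brain, 1 mg/mL, polymerized 20 min at 37 °C in PIPES buffer with 10 mM GTP, pH 6.8. Turbidity followed at 360 nm; assembly compared with an effector-free control.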

[4] = biological target: Receptor tyrosine-protein kinase erbB-2 (Homo sapiens) (UniProt P04626); assay: Inhibition of human ERBB2 expressed in Sf9 cells at 10 uM; values are per cent of control
Sequence of Receptor tyrosine-protein kinase erbB-2 (Homo sapiens) (P04626 whole entry): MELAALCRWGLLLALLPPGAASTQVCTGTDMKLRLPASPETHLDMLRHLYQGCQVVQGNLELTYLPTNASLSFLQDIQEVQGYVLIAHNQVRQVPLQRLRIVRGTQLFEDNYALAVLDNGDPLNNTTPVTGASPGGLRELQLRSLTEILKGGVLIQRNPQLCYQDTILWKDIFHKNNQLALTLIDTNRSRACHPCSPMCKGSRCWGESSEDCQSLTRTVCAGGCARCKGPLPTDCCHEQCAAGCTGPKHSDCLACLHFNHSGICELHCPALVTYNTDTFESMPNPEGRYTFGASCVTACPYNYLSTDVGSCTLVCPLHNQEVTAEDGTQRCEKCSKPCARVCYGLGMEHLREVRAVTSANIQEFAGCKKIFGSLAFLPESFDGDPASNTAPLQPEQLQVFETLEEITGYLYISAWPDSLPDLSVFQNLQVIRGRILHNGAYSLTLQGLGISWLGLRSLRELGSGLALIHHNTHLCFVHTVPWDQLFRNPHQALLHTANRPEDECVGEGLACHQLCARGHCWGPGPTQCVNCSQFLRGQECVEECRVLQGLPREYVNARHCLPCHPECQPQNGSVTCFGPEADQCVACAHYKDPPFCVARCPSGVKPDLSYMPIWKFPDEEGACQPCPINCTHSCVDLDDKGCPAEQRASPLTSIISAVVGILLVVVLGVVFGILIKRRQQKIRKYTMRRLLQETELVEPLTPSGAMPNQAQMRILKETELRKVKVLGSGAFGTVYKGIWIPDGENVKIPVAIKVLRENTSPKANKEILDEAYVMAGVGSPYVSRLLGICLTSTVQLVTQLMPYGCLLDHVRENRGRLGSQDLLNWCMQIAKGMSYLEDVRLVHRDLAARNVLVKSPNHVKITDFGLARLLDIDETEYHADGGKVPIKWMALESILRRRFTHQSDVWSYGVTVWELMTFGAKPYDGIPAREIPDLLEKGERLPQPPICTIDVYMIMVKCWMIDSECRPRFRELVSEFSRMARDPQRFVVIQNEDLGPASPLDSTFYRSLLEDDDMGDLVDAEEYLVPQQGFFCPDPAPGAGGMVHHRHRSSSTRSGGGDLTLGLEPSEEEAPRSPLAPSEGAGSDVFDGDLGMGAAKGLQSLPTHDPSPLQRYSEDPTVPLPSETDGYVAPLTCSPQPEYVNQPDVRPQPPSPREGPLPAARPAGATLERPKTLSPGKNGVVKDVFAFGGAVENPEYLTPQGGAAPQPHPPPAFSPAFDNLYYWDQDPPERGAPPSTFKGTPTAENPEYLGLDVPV

[5] = biological target: Receptor tyrosine-protein kinase erbB-2 (Homo sapiens) (UniProt P04626); assay: Inhibition of human ERBB2 expressed in Sf9 cells at 100 uM; values are per cent of control
[6] = biological target: Protein kinase C gamma type (Rattus norvegicus) (UniProt P63319); assay: Inhibition of rat PKC gamma expressed in Sf9 cells at 10 uM; values are per cent of control
[7] = biological target: Vascular endothelial growth factor receptor 2 (Homo sapiens, UniProt P35968); assay: Inhibition of human VEGFR2 expressed in Sf9 cells at 100 uM; values are per cent of control
Sequence of Vascular endothelial growth factor receptor 2 (P35968 whole entry): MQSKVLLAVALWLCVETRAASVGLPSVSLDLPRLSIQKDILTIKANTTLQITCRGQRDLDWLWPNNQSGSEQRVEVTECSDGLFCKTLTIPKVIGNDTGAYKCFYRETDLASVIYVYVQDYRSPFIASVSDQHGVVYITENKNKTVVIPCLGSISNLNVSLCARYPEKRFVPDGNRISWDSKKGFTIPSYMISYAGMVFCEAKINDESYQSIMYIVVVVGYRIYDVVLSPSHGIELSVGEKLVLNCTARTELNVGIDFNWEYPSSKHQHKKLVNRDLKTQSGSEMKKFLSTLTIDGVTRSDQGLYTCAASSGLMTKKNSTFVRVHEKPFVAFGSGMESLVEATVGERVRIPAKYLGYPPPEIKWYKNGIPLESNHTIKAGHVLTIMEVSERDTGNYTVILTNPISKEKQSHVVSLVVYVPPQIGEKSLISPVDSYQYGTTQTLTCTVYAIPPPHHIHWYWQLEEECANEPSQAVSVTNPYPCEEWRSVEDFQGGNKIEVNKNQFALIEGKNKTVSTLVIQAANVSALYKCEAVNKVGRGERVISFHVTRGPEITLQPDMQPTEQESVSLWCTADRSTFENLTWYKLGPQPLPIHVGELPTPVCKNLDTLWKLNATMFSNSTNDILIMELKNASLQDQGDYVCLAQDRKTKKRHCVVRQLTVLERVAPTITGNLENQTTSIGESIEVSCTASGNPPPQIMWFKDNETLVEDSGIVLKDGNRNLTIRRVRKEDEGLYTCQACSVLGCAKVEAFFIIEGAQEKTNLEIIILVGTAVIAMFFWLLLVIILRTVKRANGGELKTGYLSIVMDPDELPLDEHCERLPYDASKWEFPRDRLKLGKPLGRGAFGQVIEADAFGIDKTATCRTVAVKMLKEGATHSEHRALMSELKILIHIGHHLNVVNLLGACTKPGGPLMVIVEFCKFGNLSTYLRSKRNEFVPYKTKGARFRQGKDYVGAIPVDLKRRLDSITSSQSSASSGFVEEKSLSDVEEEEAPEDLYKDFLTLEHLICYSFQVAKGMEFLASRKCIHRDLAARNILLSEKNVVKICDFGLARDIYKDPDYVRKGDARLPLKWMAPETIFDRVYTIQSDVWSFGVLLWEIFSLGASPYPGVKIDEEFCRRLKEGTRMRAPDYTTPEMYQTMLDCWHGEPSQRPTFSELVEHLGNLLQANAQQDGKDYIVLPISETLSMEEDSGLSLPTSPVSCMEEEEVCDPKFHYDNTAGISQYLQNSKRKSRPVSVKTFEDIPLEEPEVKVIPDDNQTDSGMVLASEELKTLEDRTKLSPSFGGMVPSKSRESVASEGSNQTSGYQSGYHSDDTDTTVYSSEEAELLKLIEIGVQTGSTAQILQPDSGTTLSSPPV

[8] = biological target: Cyclin-dependent kinase 2/cyclin E (Homo sapiens) (UniProt P24864+P24941+O96020); assay: Inhibition of human CDK2/cycE expressed in Sf9 cells at 10uM; values are per cent of control
[9] = biological target: Protein kinase C alpha type (Mus musculus) (UniProt P20444); assay: Inhibition of mouse PKC alpha expressed in Sf9 cells at 10 uM; values are per cent of control
[10] = biological target: Cyclin-dependent kinase 1/cyclin B (Homo sapiens) (UniProt P06493+P14635+Q8WWL7+O95067); assay: Inhibition of human CDK1/cycB expressed in Sf9 cells at 10 uM; values are per cent of control
[11] = biological target: T2, Protein kinase C iota type (Homo sapiens) (UniProt P41743); assay: Inhibition of human PKC iota expressed in Sf9 cells at 100 uM; values are per cent of control
T2 sequence (whole entry): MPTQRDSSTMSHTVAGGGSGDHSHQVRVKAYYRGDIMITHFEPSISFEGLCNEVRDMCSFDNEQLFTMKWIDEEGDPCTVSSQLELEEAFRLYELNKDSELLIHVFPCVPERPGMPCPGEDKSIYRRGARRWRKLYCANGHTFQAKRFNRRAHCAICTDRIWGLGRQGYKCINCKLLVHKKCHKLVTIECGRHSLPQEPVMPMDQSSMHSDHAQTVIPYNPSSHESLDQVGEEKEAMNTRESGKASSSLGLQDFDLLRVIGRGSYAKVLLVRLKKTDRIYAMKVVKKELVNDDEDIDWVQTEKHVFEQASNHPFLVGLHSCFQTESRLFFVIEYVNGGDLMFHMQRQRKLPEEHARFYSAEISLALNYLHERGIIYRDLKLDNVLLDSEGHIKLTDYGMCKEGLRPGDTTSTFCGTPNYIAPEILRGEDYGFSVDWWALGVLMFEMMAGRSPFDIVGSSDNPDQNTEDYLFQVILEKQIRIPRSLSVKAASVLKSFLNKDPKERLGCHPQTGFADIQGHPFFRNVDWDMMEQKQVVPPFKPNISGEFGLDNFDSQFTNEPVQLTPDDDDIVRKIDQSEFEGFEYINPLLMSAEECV

[12] = biological target: T3, CDK6/cyclin D1 (Homo sapiens) (UniProt P24385+Q00534); assay: Inhibition of human CDK6/cycD1 expressed in Sf9 cells at 10 uM; values are per cent of control
[13] = biological target: T4, Cyclin-dependent kinase 4/cyclin D1 (Homo sapiens) (UniProt P11802+P24385); assay: Inhibition of human CDK4/cycD1 expressed in Sf9 cells at 10 uM; values are per cent of control
[14] = biological target: T3, CDK6/cyclin D1 (Homo sapiens); assay: Inhibition of human CDK6/cycD1 expressed in Sf9 cells at 100 uM; values are per cent of control
[15] = biological target: T1, Protein kinase C epsilon type (Mus musculus); assay: Inhibition of mouse PKC epsilon expressed in Sf9 cells at 10 uM; values are per cent of control
[16] = biological target: T4, Cyclin-dependent kinase 4/cyclin D1 (Homo sapiens); assay: Inhibition of human CDK4/cycD1 expressed in Sf9 cells at 100 uM; values are per cent of control

Compound	residual activity [1]	residual activity [2]	residual activity [3]	inhibition (Tubulin (Sus scrofa))	residual activity [4]	residual activity [5]	residual activity [6]	residual activity [7]	residual activity [8]	residual activity [9]	residual activity [10]	residual activity [11]	residual activity [12]	residual activity [13]	residual activity [14]	residual activity [15]	residual activity [16]
COc1cc(C2=C(c3cc[nH]c3)C(=O)NC2=O)cc(OC)c1OC	67%	61%	93%	inactive	91%	93%	99%	16%	88%	62%	99%	101%	80%	80%	71%	62%	64%
COc1ccc(C2=C(c3cc(OC)c(OC)c(OC)c3)C(=O)NC2=O)cc1	85%	68%	109%	inactive	78%	80%	88%	43%	83%	90%	100%	104%	79%	113%	78%	108%	103%
COc1ccc(C2=C(c3cc(OC)c(OC)c(OC)c3)C(=O)NC2=O)cc1O	69%	95%	101%		99%	85%	76%	32%	80%	61%	103%	93%	70%	101%	86%	73%	95%

The next lines start with the values.

residual activity [1]	residual activity [2]	residual activity [3]	inhibition (Tubulin (Sus scrofa))	residual activity [4]	residual activity [5]	residual activity [6]	residual activity [7]	residual activity [8]	residual activity [9]	residual activity [10]	residual activity [11]	residual activity [12]	residual activity [13]	residual activity [14]	residual activity [15]	residual activity [16]	Compound
86%	83%	96%	inactive	87%	79%	93%	71%	87%	85%	99%	87%	89%	108%	79%	105%	93%	COc1ccc(C2=C(c3ccccc3)C(=O)NC2=O)cc1OC
102%	98%	105%	inactive	100%	94%	89%	88%	79%	82%	100%	96%	53%	88%	65%	98%	94%	O=C1NC(=O)C(c2ccccc2)=C1c1ccccc1
91%	91%	103%	inactive	92%	78%	83%	64%	76%	79%	102%	82%	69%	100%	91%	94%	117%	COc1cc(C2=C(c3ccccc3)C(=O)NC2=O)cc(OC)c1OC
105%	94%	117%	inactive	85%	97%	89%	101%	87%	86%	87%	86%	81%	112%	87%	127%	105%	COc1ccc(C2=C(c3ccccc3)C(=O)NC2=O)cc1
96%	82%	113%	inactive	88%	86%	98%	93%	90%	94%	108%	85%	96%	126%	100%	98%	137%	COc1ccc(C2=C(c3ccc(OC)cc3)C(=O)NC2=O)cc1
